# “And” between values parts separate entries of the source, which are not always exact repeats. Identical values can stand only once. The source made the active and inactive calls. No cut-off for these calls is given here.
# Assays:
# WI-38 = assay: Cytotoxicity against human WI38 cells after 96 hrs by MTT assay; format: functional, cell-based; details: WI-38, 96 h
# Nucleic Acid = assay: Protective activity against bleomycin-iron complex-induced DNA damage at 0.1 mg/ml after 1 hr; format: nucleic-acid assay
# Outline: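 Final reaction mixture: DNA 0.2 mg/mL, bleomycin 0.05 mg/mL, FeCl3 0.025 mM, MgCl2 5 mM, KH2PO4/KOH pH 7.0 30 mM, and test sample 0.1 mg/mL (in MeOH) or ascorbic acid 0.24 mM. Incubated 1 h at 37 °C, stopped with EDTA. DNA damage measured by adding 1% TBA and 25% HCl, heating 15 min at 80 °C, then reading absorbance.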
# [1] = Antioxidant activity assessed as ABTS free radical scavenging activity at 1 mg/mL by spectroscopic analysis; format: functional
# Outline: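 ABTS radical cation generated by reacting ABTS with MnO2 (25 mg/mL) in phosphate buffer pH 7, then centrifuged and filtered. Absorbance read at 734 nm before and after adding test sample (1 mg/mL in MeOH/buffer 1:1). % inhibition = [A(control) − A(test)]/A(control) × 100. Ascorbic acid (2 mM) as positive control; solvent blank without ABTS.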
# [2] = Cytotoxicity against mouse EAC after 2 hrs by trypan blue staining based hemocytometer analysis; format: functional, Ehrlich; details: for IC50: ehrlich
# Outline: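 Ehrlich ascites cells aspirated aseptically from the peritoneal cavity of a donor animal. Held in RPMI with 10% FBS at 37 °C, 5% CO2 for 2 h with compound at 25, 50 and 100 µg, final DMSO 0.1%. Dead cells counted by trypan blue staining on a hemocytometer; DMSO-only control viability exceeded 95%. 5-Fluorouracil as reference.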
# MCF7 = assay: Cytotoxicity against human MCF7 cells after 96 hrs by MTT assay; format: functional, cell-based; details: MCF7, 96 h
# HepG2 = assay: Cytotoxicity against human HepG2 cells after 96 hrs by MTT assay; format: functional, cell-based; details: HepG2, 96 h
# Vero = assay: Cytotoxicity against African green monkey Vero cells after 96 hrs by MTT assay; format: cell-based; details: Chlorocebus sabaeus
Structure (SMILES),IC50 (WI-38) [µg/mL],Activity (Nucleic Acid),inhibition [1] [%],ED25 [2] [µg],ED100 [2] [µg],IC50 [2],IC50 (MCF7) [µg/mL],IC50 (HepG2) [µg/mL],IC50 (Vero) [µg/mL],ED50 [2] [µg]
CC(=N)/C(C#N)=N\Nc1c(C)n(C)n(-c2ccccc2)c1=O,13.8,Active,80.9,0.46,97.2,100 µg,15.1,8.3,10,–
Cc1nn2c3c(nnc2c1/N=N/c1c(C)n(C)n(-c2ccccc2)c1=O)C(=O)CCC3,53,Active,52.5,0.67,91.4,99 µg and 80.2 µg,68.2,55.3,61.1,–
Cc1[nH]nc(N/N=C(\SC#N)C(=O)c2ccccc2)c1/N=N/c1c(C)n(C)n(-c2ccccc2)c1=O,92.8,Active,17.6,26.92,65.2,94.3 µg and 48.1 µg,101,95.3,96.8,–
CC(=O)c1nnc2c(/N=N/c3c(C)n(C)n(-c4ccccc4)c3=O)c(C)nn2c1C,40.3,–,27.5,11.01,73.9,96.7 µg and 55.5 µg,30.6,39.3,33.1,–
Cc1nn2c(N)c(C#N)nnc2c1/N=N/c1c(C)n(C)n(-c2ccccc2)c1=O,377,–,15.9,34.26,62,91.9 µg and 42.8 µg,452,254,301,–
O=c1[nH]cc(F)c(=O)[nH]1 [FLUOROURACIL],4,–,–,32.26,68,97.3 µg,2.5,9.1,6.4,38.6
Cc1[nH]nc(NN=C(C#N)C#N)c1/N=N/c1c(C)n(C)n(-c2ccccc2)c1=O,197,–,17.2,27.85,64,94.3 µg,221,183,209,–
Cc1[nH]nc(NN=C2C(=O)CCCC2=O)c1/N=N/c1c(C)n(C)n(-c2ccccc2)c1=O,19.8,Active,40,0.88,80,98.8 µg and 63.3 µg,29.9,16.2,24.8,–
Cc1nn2c(nnc3c(N)c(C#N)c(N)nc32)c1/N=N/c1c(C)n(C)n(-c2ccccc2)c1=O,303,–,8.28,62.53,40.6,–,419,203,220,–
CC(=O)C(=NNc1n[nH]c(C)c1/N=N/c1c(C)n(C)n(-c2ccccc2)c1=O)C(C)=O,189,–,25.8,15.59,70,95 µg and 54.1 µg,214,174,199,–
CCOC(=O)/C(C#N)=N/Nc1n[nH]c(C)c1/N=N/c1c(C)n(C)n(-c2ccccc2)c1=O,169,–,21.6,22.53,68.7,94.9 µg and 49.8 µg,150,153,179,–
CC(=N)/C(C#N)=N\Nc1n[nH]c(C)c1/N=N/c1c(C)n(C)n(-c2ccccc2)c1=O,70.2,–,28.6,1.3,80,97.5 µg and 60.1 µg,69,70.8,735,–
Cc1[nH]nc(N/N=C(/C#N)C(N)=C(C#N)C#N)c1/N=N/c1c(C)n(C)n(-c2ccccc2)c1=O,176,–,9.86,64.48,38,–,192,148,212,–
Cc1nn2c(N)c(-c3nc4ccccc4s3)nnc2c1/N=N/c1c(C)n(C)n(-c2ccccc2)c1=O,199,–,17.2,26.63,64,93.8 µg and 49 µg,186,225,244,–
Cc1[nH]nc(N)c1/N=N/c1c(C)n(C)n(-c2ccccc2)c1=O,73.1,–,28.4,1.71,79.3,97 µg and 58 µg,84.7,79.1,80.3,–
Cc1nn2c(nnc3c(C)n[nH]c32)c1/N=N/c1c(C)n(C)n(-c2ccccc2)c1=O,311,–,16.1,34.69,61,92.1 µg and 43 µg,411,210,276,–
Cc1[nH]nc(N/N=C(\C#N)c2nc3ccccc3s2)c1/N=N/c1c(C)n(C)n(-c2ccccc2)c1=O,169,–,19.3,11.17,70.8,95 µg and 56.4 µg,164,179,181,–
Cc1[nH]nc(-n2nc(C(=O)c3ccccc3)sc2=N)c1/N=N/c1c(C)n(C)n(-c2ccccc2)c1=O,171,–,15.7,39.36,60.5,90.7 µg,210,186,210,–
CC(=N)c1nnc2c(/N=N/c3c(C)n(C)n(-c4ccccc4)c3=O)c(C)nn2c1N,175,–,24.4,14.38,70.1,95.5 µg and 55 µg,152,139,164,–
O=C1O[C@H]([C@@H](O)CO)C(O)=C1O,–,–,92.3,–,–,–,–,–,–,–
CCOC(=O)c1nnc2c(/N=N/c3c(C)n(C)n(-c4ccccc4)c3=O)c(C)nn2c1N,367,–,17.6,28.02,65.3,94 µg and 47 µg,420,268,284,–
CC1=NNC(=O)/C1=N/Nc1n[nH]c(C)c1/N=N/c1c(C)n(C)n(-c2ccccc2)c1=O,300,–,16.1,26.63,63.3,93 µg and 45.5 µg,393,202,214,–
